Test results published in ChEMBL document CHEMBL2169772, “Discovery of (2S)-1-[4-(2-{6-amino-8-[(6-bromo-1,3-benzodioxol-5-yl)sulfanyl]-9H-purin-9-yl}ethyl)piperidin-1-yl]-2-hydroxypropan-1-one (MPC-3100), a purine-based Hsp90 inhibitor” (J Med Chem, 2012).
Calls of active or inactive are those of the source. No cut-off for these calls is given here.

What was measured:
Mus musculus [1] = assay: Inhibition of HSP90 in human NCI-N87 cells xenografted nude mouse tumor assessed as induction of HSP70 mRNA expression at 50 to 200 mg/kg, po qd for 22 days; format: functional, organism-based
Heat shock protein HSP90 [2] = target: T1, Heat shock protein HSP90 (Homo sapiens, UniProt P07900+P08238); assay: Inhibition of human HSP90 in DU145 cells assessed as induction of HSP70 incubated for 24 hrs by Western blot method; format: cell-based; conditions: DU-145
Method in brief: (§1)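 Cells exposed to a range of concentrations for 24 h. Lysates analyzed by Western blot with Her2-, Hsp70- and Akt-specific antibodies.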

Heat shock protein HSP90 [3] = target: T1, Heat shock protein HSP90; assay: Inhibition of human HSP90 in DU145 cells assessed as degradation of Her2 incubated for 24 hrs by Western blot method; format: cell-based; method in brief: as §1
Heat shock protein HSP90 [4] = target: T1, Heat shock protein HSP90; assay: Inhibition of human HSP90 in NCI-N87 cells assessed as degradation of Her2 incubated for 24 hrs by Western blot method; format: cell-based; method in brief: as §1
Mus musculus [5] = assay: Toxicity in nude mouse xenografted with human NCI-N87 cells assessed as effect on body weight at 200 mg/kg, po qd for 22 days measured twice a week; format: organism-based; parameters: dose 200 mg/kg, route oral; conditions: in vivo, 528 h
Method in brief: (§2)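 Female nude mice (Crl:NU-Fox1nu) implanted subcutaneously in the right flank with 5 million NCI-N87 cells. At median tumor volume of roughly >100 mm3, randomized to 5 cohorts of 10. Dosed orally once daily for 22 days with vehicle (40% w/w Captisol) or 50, 75, 125 or 200 mg/kg. Tumor size and body weight measured at least twice weekly.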

NCI-N87 [6] = assay: Antitumor activity against human NCI-N87 cells xenografted in nude mouse assessed as tumor growth inhibition at 50 mg/kg, po qd for 22 days measured twice a week; format: functional; conditions: NCI-N87, 528 h, read-out: TGI; method in brief: as §2
NCI-N87 [7] = assay: Antitumor activity against human NCI-N87 cells xenografted in nude mouse assessed as tumor growth inhibition at 75 mg/kg, po qd for 22 days measured twice a week; format: functional; conditions: NCI-N87, 528 h, read-out: TGI; method in brief: as §2
Heat shock protein HSP90 [8] = target: T1, Heat shock protein HSP90; assay: Inhibition of human HSP90 in HCT116 cells assessed as induction of HSP70 incubated for 24 hrs by Western blot method; format: cell-based; conditions: HCT-116; method in brief: as §1
Heat shock protein HSP90 [9] = target: T1, Heat shock protein HSP90; assay: Inhibition of human HSP90 in HCT116 cells assessed as degradation of Her2 incubated for 24 hrs by Western blot method; format: cell-based; method in brief: as §1
[10] = Permeability of the compound after 30 mins by PAMPA; format: ADME; conditions: read-out: permeability
Method in brief: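 Double-sink PAMPA with donor solutions at pH 5.0, 6.2 and 7.4. Filter coated with phospholipid in dodecane. Sandwich incubated 30 min at 37 °C with stirring equivalent to a 40 μm aqueous boundary layer. Permeability calculated from UV spectra at 250–490 nm. Verapamil run as positive control.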

MV4-11 = assay: Cytotoxicity against human MV4-11 cells assessed as inhibition of tumor growth incubated for 72 hrs by luminometry; format: functional, cell-based; conditions: MV4-11, 72 h
Method in brief: (§3)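 Cells seeded at 5000 per well in DMEM with 10% serum and left overnight. Compound added from DMSO dilutions (0.4% DMSO final) for 72 h. After 5 min at room temperature, ATPLite two-step lysis and substrate added, 5 min incubation, then luminescence read. Values are the mean of at least two experiments.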

BT-474 = assay: Cytotoxicity against human BT474 cells assessed as inhibition of tumor growth incubated for 72 hrs by luminometry; format: functional, cell-based; conditions: BT-474, 72 h; method in brief: as §3
NCI-N87 [11] = assay: Cytotoxicity against human NCI-N87 cells assessed as inhibition of tumor growth incubated for 72 hrs by luminometry; format: functional, cell-based; conditions: NCI-N87, 72 h; method in brief: as §3
OVCAR-8 = assay: Cytotoxicity against human OVCAR8 cells assessed as inhibition of tumor growth incubated for 72 hrs by luminometry; format: functional, cell-based; conditions: OVCAR-8, 72 h; method in brief: as §3
NCI-H69 = assay: Cytotoxicity against human NCI-H69 cells assessed as inhibition of tumor growth incubated for 72 hrs by luminometry; format: functional, cell-based; conditions: NCI-H69, 72 h; method in brief: as §3
A549 = assay: Cytotoxicity against human A549 cells assessed as inhibition of tumor growth incubated for 72 hrs by luminometry; format: functional, cell-based; conditions: A549, 72 h; method in brief: as §3
LNCaP = assay: Cytotoxicity against human LNCAP cells assessed as inhibition of tumor growth incubated for 72 hrs by luminometry; format: functional, cell-based; method in brief: as §3
[12] = AUC in Swiss nude mouse at 100 mg/kg, po by LC-ESI-MS/MS method; format: ADME, organism-based; parameters: dose 100 mg/kg, route oral; conditions: plasma
Method in brief: (§4)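 Single oral gavage in mice, vehicle 40% Captisol in phosphate buffer. EDTA plasma from cardiac puncture. Acetonitrile precipitation with internal standard, then LC-ESI-MS/MS quantitation against a 10–10 000 ng/mL standard curve. Cmax and AUC by noncompartmental analysis.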

[13] = Cmax in Swiss nude mouse at 100 mg/kg, po by LC-ESI-MS/MS method; format: ADME, organism-based; parameters: dose 100 mg/kg, route oral; conditions: in vivo; method in brief: as §4
[14] = AUC in Swiss nude mouse at 10 mg/kg, po by LC-ESI-MS/MS method; format: ADME, organism-based; parameters: dose 10 mg/kg, route oral; conditions: plasma
Method in brief: (§5)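 Mice dosed by oral gavage, vehicle DMA/PEG300/EtOH/H2O (3/40/12/45, v/v/v/v). Blood drawn by cardiac puncture into EDTA plasma. Three or five animals per time point. Plasma precipitated with acetonitrile plus internal standard. Quantified by LC-ESI-MS/MS against a 10–10 000 ng/mL standard curve with QC samples. Noncompartmental analysis.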

[15] = Tmax in Swiss nude mouse at 10 mg/kg, po by LC-ESI-MS/MS method; format: ADME, organism-based; parameters: dose 10 mg/kg, route oral; conditions: in vivo; method in brief: as §5
[16] = AUC in Swiss nude mouse at 2.5 mg/kg, iv by LC-ESI-MS/MS method; format: ADME, organism-based; parameters: dose 2.5 mg/kg, route intravenous; conditions: plasma
Method in brief: (§6)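 Intravenous dose in mice, vehicle DMA/PEG300/EtOH/H2O 3/40/12/45. Sampling at 5, 15, 30, 60, 120, 240, 480 and 720 min, three or five animals per time point. Cardiac-puncture EDTA plasma. Acetonitrile protein precipitation with internal standard, then LC-ESI-MS/MS (10–10 000 ng/mL curve). Parameters by noncompartmental fit.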

[17] = Half life in Swiss nude mouse at 2.5 mg/kg, iv by LC-ESI-MS/MS method; format: ADME, organism-based; parameters: dose 2.5 mg/kg, route intravenous; conditions: in vivo; method in brief: as §6
[18] = Volume of distribution in Swiss nude mouse at 2.5 mg/kg, iv by LC-ESI-MS/MS method; format: ADME, organism-based; parameters: dose 2.5 mg/kg, route intravenous; conditions: in vivo; method in brief: as §6
Mus musculus [19] = assay: Hepatic clearance in Swiss nude mouse at 2.5 mg/kg, iv by LC-ESI-MS/MS method; format: ADME, organism-based, Liver; parameters: dose 2.5 mg/kg, route intravenous; conditions: in vivo; method in brief: as §6
[20] = Cytotoxicity against human NCI-ADR-RES cells overexpressing P-gp 1 assessed as inhibition of tumor growth incubated for 72 hrs by luminometry; format: functional, cell-based; method in brief: as §3
HCT-116 = assay: Cytotoxicity against human HCT116 cells assessed as inhibition of tumor growth incubated for 72 hrs by luminometry; format: functional, cell-based; conditions: HCT-116, 72 h; method in brief: as §3
Heat shock protein HSP90 [21] = target: T1, Heat shock protein HSP90; assay: Inhibition of human HSP90 using BODIPY labelled geldanamycin as substrate by fluorescence polarization assay; format: protein assay
Heat shock protein HSP90 [22] = target: T1, Heat shock protein HSP90; assay: Inhibition of human HSP90 in HCT116 cells expressing Her2 gene assessed as degradation of Her2 after 4 hrs by luciferase reporter gene assay; format: cell-based; conditions: hct-116
Method in brief: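 HCT116 cells stably transfected with Her2 kinase domain (aa 641–975) fused to firefly luciferase. Seeded at 10 000 per well in DMEM with 10% serum and left overnight. Compound added from DMSO (0.4% final) for 4 h. Steady-Glo added at room temperature for 5 min, then luminescence read.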

## C[C@H](O)C(=O)N1CCC(CCn2c(Sc3cc4c(cc3Br)OCO4)nc3c(N)ncnc32)CC1
Mus musculus [1]
  inhibition: Active
Heat shock protein HSP90 [2]
  inhibition: Dose-dependent effect
Heat shock protein HSP90 [3]; DU-145
  inhibition: Dose-dependent effect
Heat shock protein HSP90 [3]; du-145
  IC50: 100 nM
Heat shock protein HSP90 [4]
  IC50: 100 nM
  inhibition: Dose-dependent effect
Mus musculus [5]
  Activity: Non-toxic
NCI-N87 [6]
  inhibition in vivo at 50 mg/kg: 37%
NCI-N87 [7]
  inhibition in vivo at 75 mg/kg: 62%
Heat shock protein HSP90 [8]
  inhibition: Dose-dependent effect
Heat shock protein HSP90 [9]; HCT-116
  inhibition: Dose-dependent effect
Heat shock protein HSP90 [9]; hct-116
  IC50: 100 nM
[10]
  Papp at 0.5 h: > 350 ×10⁻⁶ cm/s
MV4-11
  IC50: 250 nM
BT-474
  IC50: 550 nM
NCI-N87 [11]
  IC50: 200 nM
OVCAR-8
  IC50: 490 nM
NCI-H69
  IC50: 150 nM
A549
  IC50: 770 nM
LNCaP
  IC50: 510 nM
[12]
  AUC: 81800 ng·h/mL
[13]
  Cmax: 13100 ng/mL
[14]
  AUC: 3210 ng·h/mL
[15]
  Tmax: 15 min
[16]
  AUC: 2110 ng·h/mL
[17]
  half-life: 84 min
[18]
  Vd: 2.44 L/kg
Mus musculus [19]
  CLH: 19.78 mL/min/kg
[20]
  IC50: 4300 nM
HCT-116
  IC50: 540 nM
Heat shock protein HSP90 [21]
  IC50: 140 nM
Heat shock protein HSP90 [22]
  IC50: 60 nM
